Source: ChEMBL document CHEMBL3632612, “Discovery of WQ-3810: Design, synthesis, and evaluation of 7-(3-alkylaminoazetidin-1-yl)fluoro-quinolones as orally active antibacterial agents” (Eur J Med Chem, 2015)
Converted amounts (≈) assume the structure as drawn.

How the values were obtained:
[1] = Drug excretion in Sprague-Dawley rat urine at 5 mg/kg, iv after 24 hrs by HPLC; type: ADME, organism-based; details: read-out: Drug excretion
Procedure, shortened: (§1)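 Six-week male Sprague-Dawley rats, fasted overnight; oral dose suspended in 0.5% methylcellulose, iv dose dissolved in 0.04 N NaOH. Urine from intact rats in metabolic cages, bile from bile duct-cannulated rats, 0–24 h. Bile alkaline-hydrolysed (1 N NaOH, 37°C, 1 h) to convert glucuronides; HPLC with UV 290 nm and internal standard; % of dose; mean ± S.D., three rats.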

[2] = Drug excretion in Sprague-Dawley rat bile assessed as unmetabolized form at 5 mg/kg, iv after 24 hrs by HPLC; type: ADME, organism-based; details: read-out: Drug excretion; procedure, shortened: as §1
Pseudomonas aeruginosa [3] = assay: Antibacterial activity against Pseudomonas aeruginosa IFO3445 assessed as growth inhibition at 128 to 0.002 mg/L incubated for 18 hrs at 37 degC by agar dilution method; type: functional; details: IFO3445, 18 h
Procedure, shortened: (§2)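 Agar dilution on Mueller Hinton agar per Japanese Society of Chemotherapy standard method; about 10⁴ cfu inoculated onto plates holding two-fold dilution series; incubation 37°C, 18 h; MIC read as growth endpoint.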

Proteus mirabilis = assay: Antibacterial activity against Proteus mirabilis IFO3849 assessed as growth inhibition at 128 to 0.002 mg/L incubated for 18 hrs at 37 degC by agar dilution method; type: functional; details: IFO3849, 18 h; procedure, shortened: as §2
Citrobacter freundii = assay: Antibacterial activity against Citrobacter freundii IFO1268 assessed as growth inhibition at 128 to 0.002 mg/L incubated for 18 hrs at 37 degC by agar dilution method; type: functional; details: IFO1268, 18 h; procedure, shortened: as §2
DNA gyrase = DNA gyrase (Escherichia coli, UniProt P0AES4+P0AES6); assay: Inhibition of Escherichia coli DNA gyrase preincubated for 5 mins at 37 degC before addition of relaxed pBR322 as substrate by supercoiling assay; type: protein-complex assay
Serratia marcescens [4] = assay: Antibacterial activity against Serratia marcescens T-55 assessed as growth inhibition at 128 to 0.002 mg/L incubated for 18 hrs at 37 degC by agar dilution method; type: functional; details: T-55, 18 h; procedure, shortened: as §2
Pseudomonas aeruginosa [5] = assay: Antibacterial activity against Pseudomonas aeruginosa 15846 assessed as growth inhibition at 128 to 0.002 mg/L incubated for 18 hrs at 37 degC by agar dilution method; type: functional; details: Pseudomonas aeruginosa, 15846, 18 h; procedure, shortened: as §2
Klebsiella pneumoniae [6] = assay: Antibacterial activity against Klebsiella pneumoniae KC-1 assessed as growth inhibition at 128 to 0.002 mg/L incubated for 18 hrs at 37 degC by agar dilution method; type: functional; details: KC-1, 18 h; procedure, shortened: as §2
[7] = Drug excretion in Sprague-Dawley rat urine at 10 mg/kg, po after 24 hrs by HPLC; type: ADME, organism-based; details: read-out: Drug excretion; procedure, shortened: as §1
Klebsiella pneumoniae [8] = assay: Antibacterial activity against Klebsiella pneumoniae DT-S assessed as growth inhibition at 128 to 0.002 mg/L incubated for 18 hrs at 37 degC by agar dilution method; type: functional; procedure, shortened: as §2
[9] = Oral drug absorption in Sprague-Dawley rat at 10 mg/kg, po after 24 hrs by HPLC; type: ADME, organism-based; details: in vivo
Procedure, shortened: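 Absorption rate computed as total urinary plus biliary excretion (% of dose, summed means) after oral dosing divided by total after iv dosing; excretion measured in fasted male Sprague-Dawley rats by HPLC over 24 h, bile glucuronides alkaline-hydrolysed.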

Proteus vulgaris = assay: Antibacterial activity against Proteus vulgaris IFO3167 assessed as growth inhibition at 128 to 0.002 mg/L incubated for 18 hrs at 37 degC by agar dilution method; type: functional; details: IFO3167, 18 h; procedure, shortened: as §2
[10] = Drug excretion in Sprague-Dawley rat at 10 mg/kg, po after 24 hrs by HPLC; type: ADME, organism-based; details: in vivo, read-out: Drug excretion; procedure, shortened: as §1
[11] = test system: Acinetobacter calcoaceticus; assay: Antibacterial activity against Acinetobacter calcoaceticus Ac-54 assessed as growth inhibition at 128 to 0.002 mg/L incubated for 18 hrs at 37 degC by agar dilution method; type: functional; details: Ac-54, 18 h; procedure, shortened: as §2
Providencia rettgeri = assay: Antibacterial activity against Providencia rettgeri W1008 assessed as growth inhibition at 128 to 0.002 mg/L incubated for 18 hrs at 37 degC by agar dilution method; type: functional; details: W1008, 18 h; procedure, shortened: as §2
Escherichia coli [12] = assay: Antibacterial activity against Escherichia coli 177 assessed as growth inhibition at 128 to 0.002 mg/L incubated for 18 hrs at 37 degC by agar dilution method; type: functional; details: Escherichia coli, 177, 18 h; procedure, shortened: as §2
Escherichia coli [13] = assay: Antibacterial activity against Escherichia coli NIHJ assessed as growth inhibition at 128 to 0.002 mg/L incubated for 18 hrs at 37 degC by agar dilution method; type: functional; procedure, shortened: as §2
Pseudomonas aeruginosa [14] = assay: Antibacterial activity against Pseudomonas aeruginosa E-2 assessed as growth inhibition at 128 to 0.002 mg/L incubated for 18 hrs at 37 degC by agar dilution method; type: functional; details: E-2, 18 h; procedure, shortened: as §2
[15] = Drug excretion in Sprague-Dawley rat bile assessed as unmetabolized form at 10 mg/kg, po after 24 hrs by HPLC; type: ADME, organism-based; details: read-out: Drug excretion; procedure, shortened: as §1
[16] = Passive permeability of the compound after 5 hrs at 25 degC by PAMPA assay; type: physicochemical; details: read-out: Peff
Procedure, shortened: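 PAMPA: 10 µM compound in PBS with 5% MeOH in donor, PBS acceptor; 25°C, 5 h; both sides quantified by HPLC; Peff derived from donor/acceptor concentrations, volumes, 0.3 cm² filter area and 18,000 s; mean ± S.D., n=3.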

Enterobacter cloacae = assay: Antibacterial activity against Enterobacter cloacae IFO13535 assessed as growth inhibition at 128 to 0.002 mg/L incubated for 18 hrs at 37 degC by agar dilution method; type: functional; details: IFO13535, 18 h; procedure, shortened: as §2
Escherichia coli [17] = assay: Antibacterial activity against Escherichia coli KC-14 assessed as growth inhibition at 128 to 0.002 mg/L incubated for 18 hrs at 37 degC by agar dilution method; type: functional; details: KC-14, 18 h; procedure, shortened: as §2
Morganella morganii = assay: Antibacterial activity against Morganella morganii W1026 assessed as growth inhibition at 128 to 0.002 mg/L incubated for 18 hrs at 37 degC by agar dilution method; type: functional; details: W1026, 18 h; procedure, shortened: as §2
Salmonella typhimurium = assay: Antibacterial activity against Salmonella typhimurium IFO13245 assessed as growth inhibition at 128 to 0.002 mg/L incubated for 18 hrs at 37 degC by agar dilution method; type: functional, Salmonella enterica subsp. enterica serovar Typhimurium; details: Salmonella enterica, IFO13245, 18 h; procedure, shortened: as §2
Serratia marcescens [18] = assay: Antibacterial activity against Serratia marcescens IFO3736 assessed as growth inhibition at 128 to 0.002 mg/L incubated for 18 hrs at 37 degC by agar dilution method; type: functional; details: IFO3736, 18 h; procedure, shortened: as §2
[19] = Solubility of the compound in JP2 solution at pH 6.8 after 24 hrs at 25 degC by HPLC; type: physicochemical
Procedure, shortened: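 Excess solid shaken in JP2 (50 mM potassium dihydrogenphosphate, pH 6.8) at 25°C for 24 h to equilibrium, filtered 0.45 µm; filtrate concentration by reversed-phase UPLC, UV 290 nm; mean ± S.D., n=3.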

[20] = Drug excretion in Sprague-Dawley rat assessed as unmetabolized form at 5 mg/kg, iv after 24 hrs by HPLC; type: ADME, organism-based; details: in vivo, read-out: Drug excretion; procedure, shortened: as §1

dose excreted at 24 h [1]	dose excreted at 24 h [2]	MIC (Pseudomonas aeruginosa [3])	MIC (Proteus mirabilis)	MIC (Citrobacter freundii)	IC50 (DNA gyrase)	MIC (Serratia marcescens [4])	MIC (Pseudomonas aeruginosa [5])	MIC (Klebsiella pneumoniae [6])	dose excreted at 24 h [7]	MIC (Klebsiella pneumoniae [8])	Fa at 24 h [9]	MIC (Proteus vulgaris)	dose excreted at 24 h [10]	MIC [11]	MIC (Providencia rettgeri)	MIC (Escherichia coli [12])	MIC (Escherichia coli [13])	MIC (Pseudomonas aeruginosa [14])	dose excreted at 24 h [15]	SMILES	further results
44%	41%	0.061 µg/mL (≈ 0.145 µM)	0.061 µg/mL (≈ 0.145 µM)	0.061 µg/mL (≈ 0.145 µM)	286 nM	0.061 µg/mL (≈ 0.145 µM)	0.061 µg/mL (≈ 0.145 µM)	0.061 µg/mL (≈ 0.145 µM)	4%	0.061 µg/mL (≈ 0.145 µM)	9.6%	0.061 µg/mL (≈ 0.145 µM)	8.2%	0.061 µg/mL (≈ 0.145 µM)	0.061 µg/mL (≈ 0.145 µM)	0.004 µg/mL (≈ 0.00954 µM)	0.004 µg/mL (≈ 0.00954 µM)	0.061 µg/mL (≈ 0.145 µM)	4.2%	Cc1c(N2CC(N)C2)c(F)cc2c(=O)c(C(=O)O)cn(-c3nc(N)c(F)cc3F)c12	Papp at 5 h [16]: 0.12 ×10⁻⁶ cm/s; MIC (Enterobacter cloacae): 0.061 µg/mL (≈ 0.145 µM); MIC (Escherichia coli [17]): 0.004 µg/mL (≈ 0.00954 µM); MIC (Morganella morganii): 0.061 µg/mL (≈ 0.145 µM); MIC (Salmonella typhimurium): 0.061 µg/mL (≈ 0.145 µM); MIC (Serratia marcescens [18]): 0.061 µg/mL (≈ 0.145 µM); solubility at 24 h [19]: 27 µg/mL (≈ 64.4 µM); dose excreted at 24 h [20]: 85%
49%	41%	0.077 µg/mL (≈ 0.178 µM)	0.077 µg/mL (≈ 0.178 µM)	0.077 µg/mL (≈ 0.178 µM)	554 nM	0.077 µg/mL (≈ 0.178 µM)	0.077 µg/mL (≈ 0.178 µM)	0.077 µg/mL (≈ 0.178 µM)	13%	0.077 µg/mL (≈ 0.178 µM)	31%	0.077 µg/mL (≈ 0.178 µM)	28%	0.077 µg/mL (≈ 0.178 µM)	0.077 µg/mL (≈ 0.178 µM)	0.006 µg/mL (≈ 0.0138 µM)	0.006 µg/mL (≈ 0.0138 µM)	0.077 µg/mL (≈ 0.178 µM)	16%	CNC1CN(c2c(F)cc3c(=O)c(C(=O)O)cn(-c4nc(N)c(F)cc4F)c3c2C)C1	Papp at 5 h [16]: 0.19 ×10⁻⁶ cm/s; MIC (Enterobacter cloacae): 0.077 µg/mL (≈ 0.178 µM); MIC (Escherichia coli [17]): 0.006 µg/mL (≈ 0.0138 µM); MIC (Morganella morganii): 0.077 µg/mL (≈ 0.178 µM); MIC (Salmonella typhimurium): 0.077 µg/mL (≈ 0.178 µM); MIC (Serratia marcescens [18]): 0.077 µg/mL (≈ 0.178 µM); solubility at 24 h [19]: 3.1 µg/mL (≈ 7.15 µM); dose excreted at 24 h [20]: 90%
41%	51%	0.12 µg/mL (≈ 0.268 µM)	0.12 µg/mL (≈ 0.268 µM)	0.12 µg/mL (≈ 0.268 µM)	174 nM	0.12 µg/mL (≈ 0.268 µM)	0.12 µg/mL (≈ 0.268 µM)	0.12 µg/mL (≈ 0.268 µM)	20%	0.12 µg/mL (≈ 0.268 µM)	76%	0.12 µg/mL (≈ 0.268 µM)	69%	0.12 µg/mL (≈ 0.268 µM)	0.12 µg/mL (≈ 0.268 µM)	0.006 µg/mL (≈ 0.0134 µM)	0.006 µg/mL (≈ 0.0134 µM)	0.12 µg/mL (≈ 0.268 µM)	49%	CCNC1CN(c2c(F)cc3c(=O)c(C(=O)O)cn(-c4nc(N)c(F)cc4F)c3c2C)C1	Papp at 5 h [16]: 0.29 ×10⁻⁶ cm/s; MIC (Enterobacter cloacae): 0.12 µg/mL (≈ 0.268 µM); MIC (Escherichia coli [17]): 0.006 µg/mL (≈ 0.0134 µM); MIC (Morganella morganii): 0.12 µg/mL (≈ 0.268 µM); MIC (Salmonella typhimurium): 0.12 µg/mL (≈ 0.268 µM); MIC (Serratia marcescens [18]): 0.12 µg/mL (≈ 0.268 µM); solubility at 24 h [19]: 45 µg/mL (≈ 101 µM); dose excreted at 24 h [20]: 91%
